Test results taken from ChEMBL document CHEMBL1150426, “New C5-alkylated indolobenzazepinones acting as inhibitors of tubulin polymerization: cytotoxic and antitumor activities” (J Med Chem, 2008).

Assays:
KB = assay: Cytotoxicity against human KB cells after 72 hrs; assay type: functional, cell-based
Procedure, shortened: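 KB cells in EMEM (4.5 g/L glucose, 10% FCS, 1% glutamine) seeded 5 × 10³/well, dosed after 24 h with compound in DMSO (<0.1%). 72 h exposure, then resazurin 2 h; fluorescence ex 560/em 590 nm. IC50 = 50% fluorescence decrease versus untreated; triplicate.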

[1] = Inhibition of sheep brain tubulin polymerization; parameters: species or system Ovis aries
Procedure, shortened: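 Sheep brain tubulin (about 2–3 mg/mL), purified by two assembly–disassembly cycles, in 0.1 M MES, 0.5 mM MgCl₂, 1 mM EGTA, 1 mM GTP, pH 6.6. Assembly followed by turbidity at 350 nm, 37 °C.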

MDA-MB-435 = assay: Antiproliferative activity against human MDA-MB-435 cells after 72 hrs; assay type: functional, cell-based; details: MDA-MB-435, 72 h
Procedure, shortened: (§1)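 Cells were seeded at 5 × 10³ per well and cultured for 24 h. Test compound in DMSO (under 0.1%) was then added for 72 h. Resazurin was added for 2 h, and fluorescence was read at ex 560 nm / em 590 nm. IC50 was taken as the concentration giving a 50% fall in fluorescence versus untreated cells. Runs were done in triplicate.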

A549 = assay: Antiproliferative activity against human A549 cells after 72 hrs; assay type: functional, cell-based; details: A549, 72 h; procedure, shortened: as §1
MDA-MB-231 = assay: Antiproliferative activity against human MDA-MB-231 cells after 72 hrs; assay type: functional, cell-based; details: MDA-MB-231, 72 h; procedure, shortened: as §1
B16-F10 = assay: Antiproliferative activity against mouse B16F10 cells after 72 hrs; assay type: functional, cell-based; details: B16-F10, 72 h; procedure, shortened: as §1
[2] = Antitumor activity against human U87 tumor transplanted in chick chorio-allantoic membrane assessed as reduction of tumor volume at 100 uM after 4 days; assay type: functional, U-87MG ATCC; parameters: scale not given: the % may be the effect or the level left
Procedure, shortened: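 On embryonic day 10, 5 × 10⁶ U87 glioma cells were placed on the chick CAM. On day 2 of tumor growth, size-matched tumors were split into groups. From day 3 to day 6, 20 µL of compound at 100 µM was applied locally once daily, and controls got solvent. Volume was calculated as V = 4/3πr³ with r = 1/2√(length × width), using six tumors per group.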

HCT-116 = assay: Antiproliferative activity against human HCT116 cells after 72 hrs; assay type: functional, cell-based; details: HCT-116, 72 h; procedure, shortened: as §1
[3] = Antitumor activity against human U87 tumor transplanted in chick chorio-allantoic membrane assessed as reduction of tumor volume at 10 uM after 4 days; assay type: functional, U-87MG ATCC; parameters: scale not given: the % may be the effect or the level left
Procedure, shortened: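 U87 glioma cells (5 × 10⁶ in 20 µL medium) grafted on chick CAM on embryonic day 10; size-matched tumors grouped on day 2. 20 µL drug at 10 µM applied locally once daily, days 3–6 of tumor growth; controls got solvent. Volume V = 4/3πr³ from length and width, six tumors per group.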

| IC50 [1] | SMILES | IC50 (KB) | other results |
| --- | --- | --- | --- |
| 1700 nM | CC(C)C1NC(=O)c2[nH]c3ccccc3c2-c2ccccc21 (racemic) | 280 nM |  |
| 1000 nM | CCCCC1NC(=O)c2[nH]c3ccccc3c2-c2ccccc21 (racemic) | 35 nM |  |
|  | CC1NC(=S)c2[nH]c3ccccc3c2-c2ccccc21 (racemic) | 360 nM |  |
|  | COc1cc2c(c(OC)c1OC)-c1ccc(OC)c(=O)cc1[C@@H](NC(C)=O)CC2 [COLCHICINE] | 20 nM | IC50 (MDA-MB-435): 40 nM; IC50 (MDA-MB-231): 70 nM; IC50 (B16-F10): 29 nM; Activity [3]: 50%; IC50 (HCT-116): 40 nM |
| 2000 nM | CCCC1NC(=O)c2[nH]c3ccccc3c2-c2ccccc21 (racemic) | 32 nM |  |
|  | CC1NCc2[nH]c3ccccc3c2-c2ccccc21 (racemic) | 12000 nM |  |
|  | CC1NC(=O)c2c(c3ccccc3n2C)-c2ccccc21 (racemic) | 7000 nM |  |
| 3600 nM | CCC1NC(=O)c2[nH]c3ccc(F)cc3c2-c2ccccc21 (racemic) | 500 nM |  |

| SMILES | IC50 [1] | IC50 (KB) | other results |
| --- | --- | --- | --- |
| COc1cc2c(c(OC)c1OC)-c1ccc(O)cc1[C@@H](NC(C)=O)CC2 [N-ACETYLCOLCHINOL] | 3000 nM | 75 nM | IC50 (MDA-MB-435): 140 nM; IC50 (A549): 250 nM; IC50 (MDA-MB-231): 700 nM; IC50 (B16-F10): 72 nM; Activity [2]: 42%; IC50 (HCT-116): 100 nM |
